A short description of experiment [1]: Inhibition of Mycobacterium tuberculosis TMPK expressed in Escherichia coli BLi5 using dTMP as substrate in presence of ATP by spectrophotometric based LDH/PK/nucleoside diphosphate kinase enzyme coupled assay. The procedure, abridged: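 Wild-type enzyme from pHL50 in E. coli BLi5, purified by Blue-Sepharose then gel filtration. IC50 fit to four-parameter logistic of % inhibition.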

The test system of experiment [2] is Mycobacterium tuberculosis. The experiment can be described thus: Inhibition of Mycobacterium tuberculosis TMPK expressed in Escherichia coli BLi5 at 0.8 mM using dTMP as substrate in presence of ATP by spectrophotometric based LDH/PK/nucleoside diphosphate kinase enzyme coupled assay.

pIC50: −log10 of the molar value. The source made the active and inactive calls. No cut-off for these calls is given here. Bounds are passed on as bounds.

In ChEMBL document CHEMBL4020841, “Structure Guided Lead Generation toward Nonchiral M. tuberculosis Thymidylate Kinase Inhibitors” (J Med Chem, 2018) one finds IC50 and inhibition data, which are given here for 35 molecules.

One may read the pIC50 as −log10 of the IC50, conventionally taken in molar units.

Consider `COc1ccc(CN2CCC(n3cc(C)c(=O)[nH]c3=O)CC2)cc1`, for which the pIC50 in experiment [1] was 3.95.

Take `Cc1cn(C2CCN(Cc3cncc4ccccc34)CC2)c(=O)[nH]c1=O`: the pIC50 in experiment [1] was 4.60.

Regarding `Cc1cn(C2CCN(Cc3cccc4ccccc34)CC2)c(=O)[nH]c1=O`, in experiment [1], the pIC50 was 4.42.

On to `Cc1cn(C2CCN(CCc3cccc(Oc4ccccc4)c3)CC2)c(=O)[nH]c1=O`, for which, in experiment [1], the pIC50 is 4.96.

On to `Cc1cn(C2CCN(Cc3ccnc4ccccc34)CC2)c(=O)[nH]c1=O`, for which, in experiment [1], the negative logarithm of the IC50 (pIC50) is 4.60.

With `Cc1cn(C2CCN(Cc3cnc4ccccc4c3)CC2)c(=O)[nH]c1=O`, the pIC50 in experiment [1] was 4.77.

Regarding `Cc1cn(C2CCN(C(=O)c3ccc(Oc4ccccc4)cc3)CC2)c(=O)[nH]c1=O`, the pIC50 in experiment [1] was 3.45.

Turning to `Cc1cn(C2CCN(Cc3ccco3)CC2)c(=O)[nH]c1=O`, the pIC50 in experiment [1] was 3.94.

As to `Cc1cn(C2CCN(Cc3ccc(C(=O)O)cc3)CC2)c(=O)[nH]c1=O`, the pIC50 in experiment [1] was 3.85.

For the molecule `Cc1cn(C2CCN(Cc3ccoc3)CC2)c(=O)[nH]c1=O`, in experiment [1], the pIC50 is 3.60.

As for `Cc1cn(C2CCN(CC3CCCCC3)CC2)c(=O)[nH]c1=O`, the pIC50 in experiment [1] is 2.95.

In the case of `Cc1cn(C2CCN(Cc3cccc(Oc4ccccc4)c3)CC2)c(=O)[nH]c1=O`, in experiment [1], the pIC50 is 5.21.

With `Cc1cn(C2CCN(Cc3cc4ccccc4o3)CC2)c(=O)[nH]c1=O`, the pIC50 in experiment [1] was 4.64.

Regarding `Cc1cn(C2CCN(Cc3cccc(C(=O)O)n3)CC2)c(=O)[nH]c1=O`, the pIC50 in experiment [1] was 3.84.

Take `Cc1cn(CC2CCN(Cc3cccc(Oc4ccccc4)c3)CC2)c(=O)[nH]c1=O`: the inhibition entry in experiment [2] was “inactive”.

Turning to `Cc1cn(C2CCN(Cc3cc4ccccc4cn3)CC2)c(=O)[nH]c1=O`, the pIC50 in experiment [1] was 4.59.

For the molecule `Cc1cccc(CN2CCC(n3cc(C)c(=O)[nH]c3=O)CC2)c1`, in experiment [1], the pIC50 is 4.14.

Take `Cc1cn(C2CCN(Cc3ccc(N(C)C)cc3)CC2)c(=O)[nH]c1=O`: in experiment [1], the pIC50 is 3.48.

With `Cc1cn(C2CCN(Cc3nccc4ccccc34)CC2)c(=O)[nH]c1=O`, the pIC50 in experiment [1] was 4.57.

Consider `Cc1cn(CC2CCN(Cc3ccc(Oc4ccccc4)cc3)CC2)c(=O)[nH]c1=O`, for which the pIC50 in experiment [1] was below 2.70.

Take `Cc1cn(C2CCN(C(=O)c3cccc(Oc4ccccc4)c3)CC2)c(=O)[nH]c1=O`: the negative logarithm of the IC50 (pIC50) in experiment [1] is 3.63.

Take `Cc1cn(C2CCN(Cc3ccncc3)CC2)c(=O)[nH]c1=O`: the pIC50 in experiment [1] was 4.31.

For `Cc1cn(C2CN(CCCc3cccc(Oc4ccccc4)c3)C2)c(=O)[nH]c1=O`, in experiment [1], the pIC50 is 2.94.

For `Cc1cn(C2CN(Cc3ccc(Oc4ccccc4)cc3)C2)c(=O)[nH]c1=O`, the pIC50 in experiment [1] is 3.08.

For `Cc1cn(C2CCN(Cc3ccc(Oc4ccccc4)cc3)CC2)c(=O)[nH]c1=O`, the negative logarithm of the IC50 (pIC50) in experiment [1] is 4.54.

With `Cc1cn(C2CCN(Cc3ccc(C#N)cc3)CC2)c(=O)[nH]c1=O`, the pIC50 in experiment [1] is 4.46.

In the case of `Cc1cn(C2CCN(Cc3cccnc3)CC2)c(=O)[nH]c1=O`, the pIC50 in experiment [1] is 4.12.

Consider `Cc1cn(C2CN(CCc3cccc(Oc4ccccc4)c3)C2)c(=O)[nH]c1=O`, for which the pIC50 in experiment [1] was 2.72.

In the case of `Cc1cn(C2CN(Cc3cccc(Oc4ccccc4)c3)C2)c(=O)[nH]c1=O`, in experiment [1], the pIC50 was 3.03.

For the molecule `Cc1ccc(CN2CCC(n3cc(C)c(=O)[nH]c3=O)CC2)cc1`, the negative-log IC50 (pIC50) in experiment [1] is 3.77.

As for `Cc1cn(C2CCN(Cc3ccc(Cl)cc3)CC2)c(=O)[nH]c1=O`, the pIC50 in experiment [1] was 4.40.

Consider `Cc1cn(C2CCN(Cc3cc(Oc4ccccc4)c4ccc(Cl)cc4n3)CC2)c(=O)[nH]c1=O`, for which, in experiment [1], the pIC50 was 5.74.

Consider `Cc1cn(C2CCN(Cc3ccccn3)CC2)c(=O)[nH]c1=O`, for which the pIC50 in experiment [1] was 4.02.

On to `Cc1cn(C2CCN(Cc3ccccc3)CC2)c(=O)[nH]c1=O`, for which the pIC50 in experiment [1] was 3.86.

For the molecule `Cc1cn(C2CCN(Cc3ccc4ccccc4c3)CC2)c(=O)[nH]c1=O`, the pIC50 in experiment [1] was 4.70.
